Measurements reported in ChEMBL document CHEMBL3091458, “Design, synthesis, and biological evaluation of 1,2,4-triazole bearing 5-substituted biphenyl-2-sulfonamide derivatives as potential antihypertensive candidates” (Bioorg Med Chem, 2013).

What was measured:
[1] = Displacement of [125I]-Ang-2 from AT2 receptor in porcine myometrial membranes after 1.5 hrs; type: cell membranes, Sus scrofa
In short: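 Membranes were made from porcine uteri (myometrium). AT1 binding was blocked by adding losartan. [125I]Ang II binding ran in 50 mM Tris-HCl pH 7.4 with 100 mM NaCl, 10 mM MgCl2, 1 mM EDTA, 0.025% bacitracin and 0.2% BSA, at 25 °C for 1.5 h. Bound ligand was caught on GF/C filters, washed with cold Tris and gamma-counted. IC50 was the concentration displacing 50% of specific binding. Run in triplicate.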

[2] = Displacement of [125I]-Ang-2 from AT1 receptor in rat liver membranes after 1.5 hrs; type: cell membranes, Membrane
Rattus norvegicus [3] = assay: Toxicity in renal spontaneously hypertensive rat model assessed as reduction of heart rate at 20 mg/kg, po measured at 8 hrs by tail-cuff method relative to control; type: organism-based; design: dose 20 mg/kg, route oral; details: in vivo
In short: (§1)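 Spontaneously hypertensive rats were dosed orally with the test agent at 20 mg/kg, with a saline-dosed control group. SAP, DAP, MAP and heart rate were recorded before dosing and at 1, 2, 4, 6 and 8 h after. Change was taken as the post-dose value minus the pre-dose value. Significance was judged against the control at p < 0.1 and p < 0.05.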

Rattus norvegicus [4] = assay: Toxicity in renal spontaneously hypertensive rat model assessed as reduction of heart rate at 20 mg/kg, po measured at 6 hrs by tail-cuff method relative to control; type: organism-based; design: dose 20 mg/kg, route oral; details: in vivo; in short: as §1
Rattus norvegicus [5] = assay: Toxicity in renal spontaneously hypertensive rat model assessed as reduction of heart rate at 20 mg/kg, po measured at 4 hrs by tail-cuff method relative to control; type: organism-based; design: dose 20 mg/kg, route oral; details: in vivo; in short: as §1
Rattus norvegicus [6] = assay: Toxicity in renal spontaneously hypertensive rat model assessed as reduction of heart rate at 20 mg/kg, po measured at 2 hrs by tail-cuff method relative to control; type: organism-based; design: dose 20 mg/kg, route oral; details: in vivo; in short: as §1
Rattus norvegicus [7] = assay: Toxicity in renal spontaneously hypertensive rat model assessed as reduction of heart rate at 20 mg/kg, po measured at 1 hr by tail-cuff method relative to control; type: organism-based; design: dose 20 mg/kg, route oral; details: in vivo; in short: as §1
Rattus norvegicus [8] = assay: Antihypertensive activity in renal spontaneously hypertensive rat model assessed as reduction of mean arterial pressure at 20 mg/kg, po measured at 6 hrs by tail-cuff method relative to control; type: functional, Artery; in short: as §1
Rattus norvegicus [9] = assay: Antihypertensive activity in renal spontaneously hypertensive rat model assessed as reduction of mean arterial pressure at 20 mg/kg, po measured at 4 hrs by tail-cuff method relative to control; type: functional, Artery; in short: as §1
Rattus norvegicus [10] = assay: Antihypertensive activity in renal spontaneously hypertensive rat model assessed as reduction of mean arterial pressure at 20 mg/kg, po measured at 1 hr by tail-cuff method relative to control; type: functional, Artery; in short: as §1
Rattus norvegicus [11] = assay: Antihypertensive activity in renal spontaneously hypertensive rat model assessed as reduction of diastolic arterial pressure at 20 mg/kg, po measured at 8 hrs by tail-cuff method relative to control; type: functional, Artery; in short: as §1
Rattus norvegicus [12] = assay: Antihypertensive activity in renal spontaneously hypertensive rat model assessed as reduction of diastolic arterial pressure at 20 mg/kg, po measured at 6 hrs by tail-cuff method relative to control; type: functional, Artery; in short: as §1
Rattus norvegicus [13] = assay: Antihypertensive activity in renal spontaneously hypertensive rat model assessed as reduction of diastolic arterial pressure at 20 mg/kg, po measured at 4 hrs by tail-cuff method relative to control; type: functional, Artery; in short: as §1
Rattus norvegicus [14] = assay: Antihypertensive activity in renal spontaneously hypertensive rat model assessed as reduction of diastolic arterial pressure at 20 mg/kg, po measured at 2 hrs by tail-cuff method relative to control; type: functional, Artery; in short: as §1
Rattus norvegicus [15] = assay: Antihypertensive activity in renal spontaneously hypertensive rat model assessed as reduction of diastolic arterial pressure at 20 mg/kg, po measured at 1 hr by tail-cuff method relative to control; type: functional, Artery; in short: as §1
Rattus norvegicus [16] = assay: Antihypertensive activity in renal spontaneously hypertensive rat model assessed as reduction of systolic arterial pressure at 20 mg/kg, po measured at 8 hrs by tail-cuff method relative to control; type: functional, Artery; in short: as §1
Rattus norvegicus [17] = assay: Antihypertensive activity in renal spontaneously hypertensive rat model assessed as reduction of systolic arterial pressure at 20 mg/kg, po measured at 6 hrs by tail-cuff method relative to control; type: functional, Artery; in short: as §1
Rattus norvegicus [18] = assay: Antihypertensive activity in renal spontaneously hypertensive rat model assessed as reduction of systolic arterial pressure at 20 mg/kg, po measured at 4 hrs by tail-cuff method relative to control; type: functional, Artery; in short: as §1
Rattus norvegicus [19] = assay: Antihypertensive activity in renal spontaneously hypertensive rat model assessed as reduction of systolic arterial pressure at 20 mg/kg, po measured at 2 hrs by tail-cuff method relative to control; type: functional, Artery; in short: as §1
Rattus norvegicus [20] = assay: Antihypertensive activity in renal spontaneously hypertensive rat model assessed as reduction of systolic arterial pressure at 20 mg/kg, po measured at 1 hr by tail-cuff method relative to control; type: functional, Artery; in short: as §1
Rattus norvegicus [21] = assay: Antihypertensive activity in renal spontaneously hypertensive rat model assessed as reduction of mean arterial pressure at 20 mg/kg, po measured at 8 hrs by tail-cuff method relative to control; type: functional, Artery; in short: as §1
Rattus norvegicus [22] = assay: Antihypertensive activity in renal spontaneously hypertensive rat model assessed as reduction of mean arterial pressure at 20 mg/kg, po measured at 2 hrs by tail-cuff method relative to control; type: functional, Artery; in short: as §1

## Cc1cc(Cn2cnc3c2C[C@@H](C(=O)O)N(C(=O)C(c2ccccc2)c2ccccc2)C3)ccc1N(C)C
[1]
  IC50: 29 nM
[2]
  IC50: > 10 µM

## CCC(=O)NS(=O)(=O)c1ccc(CC(C)C)cc1-c1ccc(Cn2cncn2)cc1
[1]
  IC50: 68 nM
[2]
  IC50: > 10 µM

## CCCCC(=O)NS(=O)(=O)c1ccc(CC(C)C)cc1-c1ccc(Cn2cncn2)cc1
[1]
  IC50: 31 nM
[2]
  IC50: > 10 µM

## Cc1ccc(C(=O)NS(=O)(=O)c2ccc(CC(C)C)cc2-c2ccc(Cn3cncn3)cc2)cc1
[1]
  IC50: > 10000 nM
[2]
  IC50: > 10 µM

## CCOC(=O)NS(=O)(=O)c1ccc(CC(C)C)cc1-c1ccc(Cn2cncn2)cc1
[1]
  IC50: 10 nM
[2]
  IC50: > 10 µM

## CC(C)Cc1ccc(S(=O)(=O)NC(=O)OC(C)(C)C)c(-c2ccc(Cn3cncn3)cc2)c1
[1]
  IC50: 55 nM
[2]
  IC50: > 10 µM

## CCCCOC(=O)NS(=O)(=O)c1ccc(CC(C)C)cc1-c1ccc(Cn2cncn2)cc1
Rattus norvegicus [3]
  Activity: -14.33 bpm
Rattus norvegicus [4]
  Activity: -16.69 bpm
Rattus norvegicus [5]
  Activity: -14.53 bpm
Rattus norvegicus [6]
  Activity: -5.02 bpm
Rattus norvegicus [7]
  Activity: 7.25 bpm
Rattus norvegicus [8]
  Activity: -21.88 mmHg
Rattus norvegicus [9]
  Activity: -14.16 mmHg
Rattus norvegicus [10]
  Activity: 4.43 mmHg
Rattus norvegicus [11]
  Activity: -14.1 mmHg
Rattus norvegicus [12]
  Activity: -21.36 mmHg
Rattus norvegicus [13]
  Activity: -12.32 mmHg
Rattus norvegicus [14]
  Activity: -3.55 mmHg
Rattus norvegicus [15]
  Activity: 4.93 mmHg
Rattus norvegicus [16]
  Activity: -15.22 mmHg
Rattus norvegicus [17]
  Activity: -20.94 mmHg
Rattus norvegicus [18]
  Activity: -14.29 mmHg
Rattus norvegicus [19]
  Activity: -4.26 mmHg
Rattus norvegicus [20]
  Activity: -7.25 mmHg
Rattus norvegicus [21]
  Activity: -15.09 mmHg
Rattus norvegicus [22]
  Activity: -4.78 mmHg
[1]
  IC50: 0.4 nM
[2]
  IC50: > 10 µM

## CC(C)Cc1ccc(S(=O)(=O)NC(=O)OCc2ccccc2)c(-c2ccc(Cn3cncn3)cc2)c1
[1]
  IC50: > 10000 nM
[2]
  IC50: > 10 µM

## CCC(=O)NS(=O)(=O)c1ccc(OC)cc1-c1ccc(Cn2cncn2)cc1
[1]
  IC50: 184 nM
[2]
  IC50: > 10 µM

## CCCCC(=O)NS(=O)(=O)c1ccc(OC)cc1-c1ccc(Cn2cncn2)cc1
[1]
  IC50: 99 nM
[2]
  IC50: > 10 µM

## CCOC(=O)NS(=O)(=O)c1ccc(OC)cc1-c1ccc(Cn2cncn2)cc1
[1]
  IC50: 36 nM
[2]
  IC50: > 10 µM

## COc1ccc(S(=O)(=O)NC(=O)OC(C)(C)C)c(-c2ccc(Cn3cncn3)cc2)c1
[1]
  IC50: 170 nM
[2]
  IC50: > 10 µM

## CCCCOC(=O)NS(=O)(=O)c1ccc(OC)cc1-c1ccc(Cn2cncn2)cc1
Rattus norvegicus [3]
  Activity: -22.9 bpm
Rattus norvegicus [4]
  Activity: -14.47 bpm
Rattus norvegicus [5]
  Activity: -13.45 bpm
Rattus norvegicus [6]
  Activity: -7.64 bpm
Rattus norvegicus [7]
  Activity: 7.05 bpm
Rattus norvegicus [8]
  Activity: -17.08 mmHg
Rattus norvegicus [9]
  Activity: -10.15 mmHg
Rattus norvegicus [10]
  Activity: -4.09 mmHg
Rattus norvegicus [11]
  Activity: -13.1 mmHg
Rattus norvegicus [12]
  Activity: -17.36 mmHg
Rattus norvegicus [13]
  Activity: -10.32 mmHg
Rattus norvegicus [14]
  Activity: -5.06 mmHg
Rattus norvegicus [15]
  Activity: -4.21 mmHg
Rattus norvegicus [16]
  Activity: -10.1 mmHg
Rattus norvegicus [17]
  Activity: -18.94 mmHg
Rattus norvegicus [18]
  Activity: -10.71 mmHg
Rattus norvegicus [19]
  Activity: -4.26 mmHg
Rattus norvegicus [20]
  Activity: -3.41 mmHg
Rattus norvegicus [21]
  Activity: -12.19 mmHg
Rattus norvegicus [22]
  Activity: -5.62 mmHg
[1]
  IC50: 5 nM
[2]
  IC50: > 10 µM

## COc1ccc(S(=O)(=O)NC(=O)OCc2ccccc2)c(-c2ccc(Cn3cncn3)cc2)c1
[1]
  IC50: > 10000 nM
[2]
  IC50: > 10 µM

## CCC(=O)NS(=O)(=O)c1ccc(C)cc1-c1ccc(Cn2cncn2)cc1
[1]
  IC50: 223 nM
[2]
  IC50: > 10 µM
